According to ChEMBL document CHEMBL1221409, “Antioxidant and anti-inflammatory phenylpropanoid derivatives from Calamus quiquesetinervius” (J Nat Prod, 2010):
pIC50: −log10 of the molar value.

What was measured:
[1] = tested on: Radical scavenging activity; assay: Antioxidant activity assessed as DPPH radical scavenging activity after 30 mins by ELISA reader; assay type: functional
How it was run: (§1)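 Radical scavenging was tested with Trolox and quercetin as positive controls. Values are from three replicates, reported as means ± SD and expressed as IC50.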

[2] = Antioxidant activity assessed as hydroxyl radical scavenging activity by chemiluminescence analysis; assay type: functional; how it was run: as §1
[3] = Antioxidant activity assessed as superoxide radical scavenging activity by chemiluminescence analysis; assay type: functional
How it was run: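 Superoxide (·O2−) scavenging was tested with Trolox and quercetin as positive controls. Values are from three replicates, reported as means ± SD.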

[4] = tested on: RAW264.7; assay: Antiinflammatory activity against LPS-stimulated mouse RAW264.7 cells assessed as inhibition of NO production after 24 hrs; assay type: functional, cell-based; settings: RAW264.7, 24 h
How it was run: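 RAW 264.7 macrophages were stimulated with LPS in the presence of the test agent for 24 h. Inhibition of NO production was expressed as IC50, with quercetin as the reference.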

[5] = Cytotoxicity against mouse RAW264.7 cells assessed as cell viability upto 100 uM by MTS assay; assay type: cell-based; settings: read-out: Activity
How it was run: (§2)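 RAW 264.7 cells were incubated 24 h with the agent at various concentrations up to 100 µM, with or without LPS in the medium. Cell viability was read by MTS assay.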

[6] = Cytotoxicity against LPS-stimulated mouse RAW264.7 cells assessed as cell viability upto 100 uM by MTS assay; assay type: cell-based; settings: LPS-stimulated RAW264.7 cells, read-out: Activity; how it was run: as §2

pIC50 [1] | pIC50 [2] | pIC50 [3] | pIC50 [4] | SMILES | viability [5] [%] | viability [6] [%]
4.48 | 5.37 | 4.60 |  | Cc1c(C)c2c(c(C)c1O)CCC(C)(C(=O)O)O2 (configuration not stated) [TROLOX] |  | 
4.19 | 5.08 | < 3.70 | 5.02 | COc1cc(/C=C/C(=O)OC[C@H]2O[C@@](CO)(O[C@H]3O[C@H](COC(C)=O)[C@@H](OC(=O)/C=C/c4ccc(O)cc4)[C@H](O)[C@H]3O)[C@@H](OC(=O)/C=C/c3ccc(O)c(OC)c3)[C@@H]2O)ccc1O | > 90 | > 90
 | 4.59 | < 3.70 | 3.65 | COc1cc([C@H]2Oc3c(OC)cc(/C=C/COC(=O)c4ccc(O)cc4)cc3[C@@H]2COC(=O)c2ccc(O)cc2)cc(OC)c1O [QUIQUESETINERVIUSIN B] | > 90 | > 90
< 4.00 | 4.88 | < 3.70 | 4.53 | COc1cc([C@H](O)[C@H](CO)Oc2c(OC)cc(-c3cc(=O)c4c(O)cc(O)cc4o3)cc2OC)ccc1O [SALCOLIN B] | > 90 | > 90
< 4.00 | 4.78 | < 3.70 | 4.02 | CCO[C@H](c1ccc(O)c(OC)c1)[C@H](COC(=O)c1ccc(O)cc1)Oc1ccc(/C=C/COC(=O)c2ccc(O)cc2)cc1OC (relative stereo) [QUIQUESETINERVIUSIN C] | > 90 | > 90
4.20 | 5.17 | < 3.70 | 4.11 | COc1cc(/C=C/C(=O)OC[C@H]2O[C@@](CO)(O[C@H]3O[C@H](CO)[C@@H](OC(=O)/C=C/c4ccc(O)c(OC)c4)[C@H](O)[C@H]3O)[C@@H](OC(=O)/C=C/c3ccc(O)c(OC)c3)[C@@H]2O)ccc1O | > 90 | > 90

The remaining lines, values behind:

SMILES | pIC50 [1] | pIC50 [2] | pIC50 [3] | pIC50 [4] | viability [5] [%] | viability [6] [%]
COc1cc(C2Oc3c(OC)cc(/C=C/C=O)cc3C2COC(=O)c2ccc(O)cc2)ccc1O (configuration not stated) | < 4.00 | 4.72 | < 3.70 | 4.16 | > 90 | > 90
COc1cc(/C=C/C(=O)OC[C@H]2O[C@@](CO)(O[C@H]3O[C@H](CO)[C@@H](OC(=O)/C=C/c4ccc(O)cc4)[C@H](O)[C@H]3OC(C)=O)[C@@H](OC(=O)/C=C/c3ccc(O)c(OC)c3)[C@@H]2O)ccc1O | 4.16 | 5.26 | < 3.70 | 5.04 | > 90 | > 90
COc1cc([C@H]2Oc3c(OC)cc(/C=C/COC(=O)c4ccc(O)cc4)cc3[C@@H]2COC(=O)c2ccc(O)cc2)ccc1O [QUIQUESETINERVIUSIN A] |  | 4.63 | < 3.70 | 4.63 | > 90 | > 90
O=c1c(O)c(-c2ccc(O)c(O)c2)oc2cc(O)cc(O)c12 [QUERCETIN] |  |  |  | 4.46 |  | 
COc1cc(/C=C/C(=O)OC[C@H]2O[C@@](CO)(O[C@H]3O[C@H](COC(C)=O)[C@@H](OC(=O)/C=C/c4ccc(O)c(OC)c4)[C@H](O)[C@H]3O)[C@@H](OC(=O)/C=C/c3ccc(O)c(OC)c3)[C@@H]2O)ccc1O | 4.00 | 5.13 | < 3.70 | 4.22 | > 90 | > 90
COc1cc(/C=C/C(=O)OC[C@H]2O[C@@](CO)(O[C@H]3O[C@H](CO)[C@@H](OC(=O)/C=C/c4ccc(O)c(OC)c4)[C@H](O)[C@H]3OC(C)=O)[C@@H](OC(=O)/C=C/c3ccc(O)c(OC)c3)[C@@H]2O)ccc1O | 4.16 | 5.44 | 3.73 | 4.38 | > 90 | > 90
